Paper PMC10559049 (Heliyon, 2023)
Blank lines part the entries; values can stand above or below the compound they belong to.

Tests used:
[1] = named as a side effect restricting use; cited from earlier work
[2] = named as a side effect restricting use; cited from earlier work; remark: listed apart in the source
sEH [3] = molecular target: T1, sEH (Homo sapiens, UniProt P34913); test: Enzyme kinetics analysis; assay type: biochemical
T1 sequence (P34913 1-555): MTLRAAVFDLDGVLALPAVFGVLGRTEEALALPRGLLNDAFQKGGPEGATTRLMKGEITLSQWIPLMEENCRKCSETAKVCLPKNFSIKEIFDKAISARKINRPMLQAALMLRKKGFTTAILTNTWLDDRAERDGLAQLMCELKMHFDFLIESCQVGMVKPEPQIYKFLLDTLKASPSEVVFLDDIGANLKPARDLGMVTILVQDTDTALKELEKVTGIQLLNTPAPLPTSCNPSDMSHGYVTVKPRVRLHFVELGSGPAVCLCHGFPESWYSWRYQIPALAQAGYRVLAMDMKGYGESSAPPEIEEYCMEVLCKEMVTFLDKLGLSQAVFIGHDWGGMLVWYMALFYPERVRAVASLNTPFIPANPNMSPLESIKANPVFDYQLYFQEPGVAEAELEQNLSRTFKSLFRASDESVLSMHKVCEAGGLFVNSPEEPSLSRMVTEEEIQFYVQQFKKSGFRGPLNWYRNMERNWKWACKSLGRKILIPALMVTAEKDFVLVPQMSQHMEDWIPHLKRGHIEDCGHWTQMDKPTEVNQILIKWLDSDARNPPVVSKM
How it was run: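 Recombinant human sEH (250 ng/mL) in 25 mM Tris–HCl, pH 7.0, with 0.1 mg/mL BSA, mixed with inhibitor in methanol, then PHOME substrate added at several concentrations. Product fluorescence was read at ex 330/em 465 nm. Initial velocities at each fixed inhibitor concentration were plotted double-reciprocally (Lineweaver–Burk) to assign inhibition mode and derive Ki. Triplicates in three independent experiments, mean ± SEM.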

sEH [4] = molecular target: T1, sEH; test: biochemical
[5] = tested on: LPS-treated BV2 microglial cells; settings: 15 μmol; cited from earlier work
sEH [6] = settings: derived from the leaves of Capsicum chinense; cited from earlier work

Compound: O=C(O)CCCCCCCCCCCNC(=O)NC12CC3CC(CC(C3)C1)C2 [AUDA, 12-(3-adamantane-1-yl-ureido)-dodecanoic acid]
water solubility [1]: limited water solubility | metabolic stability [2]: metabolic instability

Ki (sEH [3]): 1500 nM | Inhibition type (sEH [3]; Lineweaver-Burk plots): Competitive | IC50 (sEH [4]): 3300 ± 300 nM
Compound: COc1cc([C@@H]2Oc3c(OC)cc(/C=C/C(=O)NCCc4ccc(O)cc4)cc3[C@H]2C(=O)NCCc2ccc(O)cc2)ccc1O [Compound 5, grossamide]

Compound: COc1cc(/C=C(C(=O)NCCc2ccc(O)cc2)\C(=C/c2ccc(O)c(OC)c2)C(=O)NCCc2ccc(O)cc2)ccc1O [cannabisin G]
anti-neuroinflammatory activities via TNF-α suppression [5]: exerted anti-neuroinflammatory activities

Compound: O=C(/C=C/c1ccc(O)cc1)NCCc1ccc(O)cc1 [N-trans-Coumaroyltyramine]
mode of inhibition against sEH (sEH [6]): competitive inhibition

Compound: COc1cc(/C=C/C(=O)NCCc2ccc(O)cc2)ccc1O [N-trans-feruloyltyramine]
mode of inhibition against sEH (sEH [6]): competitive inhibition

Compound: coumaroyl-amino butanol glucopyranoside
anti-neuroinflammatory activities via TNF-α suppression [5]: exerted anti-neuroinflammatory activities

Compound: O=C(C=Cc1cc(O)c2c(c1)C(C(=O)NCCc1ccc(O)cc1)C(c1ccc(O)c(O)c1)O2)NCCc1ccc(O)cc1 (stereo not shown) [3,3′-demethyl-grossamide]
anti-neuroinflammatory activities via TNF-α suppression [5]: exerted anti-neuroinflammatory activities
